Source: ChEMBL document CHEMBL1154565, “Cytotoxic constituents of the roots of Ekmanianthe longiflora” (2000)
≈ marks a conversion by molar mass, not a printed value. Calls of active or inactive are those of the source. The calls are words filed in the database; no cut-off is given here.

Experiments:
KB = assay: Cytotoxicity against human KB cells; format: functional; details: for EC50: read-out: ED50 (the source's name)
Col2 = assay: Cytotoxicity against human Col2 cells; format: functional; details: for EC50: read-out: ED50 (the source's name)
SW626 = assay: Cytotoxicity against human SW626 cells; format: functional; details: for EC50: read-out: ED50 (the source's name)
[1] = (§1) Cytotoxicity against human BC1 cells; format: functional; details: read-out: ED50 (the source's name)
[2] = (§2) Cytotoxicity against human multidrug resistant KB-V cells in presence of vinblastine; format: functional; details: KBV, read-out: ED50 (the source's name)
[3] = (§3) Cytotoxicity against human multidrug resistant KB-V cells; format: functional; details: KBV, read-out: ED50 (the source's name)
LNCaP = assay: Cytotoxicity against human LNCaP cells; format: functional; details: for EC50: read-out: ED50 (the source's name)
M109 (Mus musculus) = assay: Cytotoxicity against mouse M109 cells; details: for EC50: read-out: ED50 (the source's name)
[4] = (§4) Cytotoxicity against human […] cells; format: functional; details: read-out: ED50 (the source's name)
SK-N-SH = assay: Cytotoxicity against human SK-N-SH cells; format: functional; details: for EC50: read-out: ED50 (the source's name)
BC1 = assay: as §1; format: functional
KB-V [5] = assay: as §2; format: functional
KB-V [6] = assay: as §3; format: functional
Lo1 = assay: as §4; format: functional
P388 = assay: Antitumor activity against mouse P388 leukemia system at 72 mg/kg, ip relative to control; format: functional; details: route intraperitoneal
In short: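 Six female CDF1 mice per group received 10^6 P-388 cells i.p. in 0.5 mL RPMI medium. Starting one day later, test compound was given i.p. daily for 5 days, with doses of 8, 24 and 72 mg/kg/injection. Read-out was survival, reported as % T/C (median survival of treated over control ×100). T/C ≥125% was taken as significant.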

Compound	EC50 (KB) [µg/mL]	EC50 (Col2) [µg/mL]	EC50 (SW626) [µg/mL]	EC50 [1] [µg/mL]	EC50 [2] [µg/mL]	EC50 [3] [µg/mL]	EC50 (LNCaP) [µg/mL]	EC50 (M109 (Mus musculus)) [µg/mL]	EC50 [4] [µg/mL]	EC50 (SK-N-SH) [µg/mL]	Activity (KB)	Activity (Col2)	Activity (SW626)	Activity (BC1)	Activity (KB-V [5])	Activity (KB-V [6])	Activity (LNCaP)	Activity (M109 (Mus musculus))	Activity (Lo1)	Activity (SK-N-SH)	further results
C=C(C)C1CC2=C(O1)C(=O)c1ccccc1C2=O (stereo not drawn) [DEHYDROISO-ALPHA-LAPACHONE]	0.2 (≈ 0.832 µM)	0.2 (≈ 0.832 µM)	0.3 (≈ 1.25 µM)	1 (≈ 4.16 µM)	0.3	0.5 (≈ 2.08 µM)	0.2 (≈ 0.832 µM)	0.4 (≈ 1.66 µM)	0.2 (≈ 0.832 µM)	0.2 (≈ 0.832 µM)											
CC(C)=CC[C@@H]1C[C@H](O)c2ccccc2C1=O											inactive	inactive	inactive	inactive	inactive	inactive	inactive	inactive	inactive	inactive	
CC(O)c1cc2c(o1)C(=O)c1ccccc1C2=O (stereo unspecified)	0.5 (≈ 2.06 µM)	1.8 (≈ 7.43 µM)	0.3 (≈ 1.24 µM)	3.2 (≈ 13.2 µM)	1.2	2 (≈ 8.26 µM)	3.5 (≈ 14.4 µM)	1.8 (≈ 7.43 µM)	0.2 (≈ 0.826 µM)	4 (≈ 16.5 µM)											T/C (P388): 110%
CC(C)=CC[C@H]1C[C@H](O)c2ccccc2C1=O											inactive	inactive	inactive	inactive	inactive	inactive	inactive	inactive	inactive	inactive	
CC(C)=CC[C@H]1C(=O)c2ccccc2[C@@H](O)[C@@H]1O											inactive	inactive	inactive	inactive	inactive	inactive	inactive	inactive	inactive	inactive	
CC(C)(O)[C@H]1C[C@H]2C(=O)c3ccccc3[C@@H](O)[C@@H]2O1 (relative stereo)											inactive	inactive	inactive	inactive	inactive	inactive	inactive	inactive	inactive	inactive	
CC(C)=CC[C@@H]1C(=O)c2ccccc2[C@@H](O)[C@@H]1O											inactive	inactive	inactive	inactive	inactive	inactive	inactive	inactive	inactive	inactive	
CC1(C)CCC2=C(O1)C(=O)c1ccccc1C2=O [ALPHA-LAPACHONE]	13 (≈ 53.7 µM)	9.9 (≈ 40.9 µM)	3 (≈ 12.4 µM)	6.7 (≈ 27.7 µM)	8.3	12.9 (≈ 53.2 µM)	7.1 (≈ 29.3 µM)	9 (≈ 37.1 µM)	5.3 (≈ 21.9 µM)	5.1 (≈ 21.1 µM)											
CC(=O)c1cc2c(o1)C(=O)c1ccccc1C2=O [NAPABUCASIN]	0.2 (≈ 0.833 µM)	0.4 (≈ 1.67 µM)	0.2 (≈ 0.833 µM)	0.4 (≈ 1.67 µM)	0.9	0.9 (≈ 3.75 µM)	0.2 (≈ 0.833 µM)	0.9 (≈ 3.75 µM)	0.3 (≈ 1.25 µM)	0.8 (≈ 3.33 µM)											
